Test results taken from publication PMC5327638 (Theranostics, 2017).

Key:
[1] = target: chemokine receptor 4 (CXCR4), MDAMB231 X4 cells (Homo sapiens, UniProt P61073); experiment: Fluorescence flow cytometry saturation binding
In short: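 Trypsinised cells (300000 per aliquot) were exposed to tracer at 0–1000 nM in 0.1% BSA/PBS for 1 hr at 4 °C, washed three times and resuspended. Flow cytometry used a 635 nm laser with a […] filter. Mean fluorescence counts gave saturation curves. Triplicates, total n=6.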

[2] = system: MDAMB231 X4 tumor-bearing Balb/c nude mice; experiment: Biodistribution by radiodetection; assay type: in vivo, mouse; conditions: 24 h after i.v. 50 μg (10 MBq), ^111In
In short: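 Tracer was labelled with 111In alone or with 111In plus 165Ho, and 50 μg (10 MBq) was given i.v.; some mice had SPECT at 24 h first. Mice were killed at 24 h, and tissues were excised and weighed; dual-label samples were halved before weighing. Gamma counting used 245 keV for 60 s. cpm were converted to MBq, corrected for decay and counting efficiency. %ID/g = (MBq in tissue/injected dose ×100%)/tissue weight.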

[3] = system: MDAMB231 X4 tumor-bearing Balb/c nude mice; experiment: In vivo SPECT imaging in tumor-bearing mice; set-up: species or system mouse; conditions: i.v., 50 μg, 10 MBq; 24 hrs post-injection; n=5

Chain of chemokine receptor 4 (CXCR4), MDAMB231 X4 cells (P61073 whole entry): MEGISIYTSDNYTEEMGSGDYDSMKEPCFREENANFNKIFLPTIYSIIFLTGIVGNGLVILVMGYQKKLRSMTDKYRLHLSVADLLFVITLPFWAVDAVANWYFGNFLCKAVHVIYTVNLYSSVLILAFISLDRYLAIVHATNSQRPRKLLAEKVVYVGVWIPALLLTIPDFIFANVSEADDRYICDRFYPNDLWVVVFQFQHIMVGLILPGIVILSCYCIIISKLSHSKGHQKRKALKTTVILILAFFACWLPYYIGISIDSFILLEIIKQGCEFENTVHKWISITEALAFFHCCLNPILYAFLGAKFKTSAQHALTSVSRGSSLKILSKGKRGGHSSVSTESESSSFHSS

With `CC(=O)N[C@@H](CCCNC(=N)N)C(=O)N[C@@H](CCCNC(=N)N)C(=O)N[C@@H](Cc1ccc2ccccc2c1)C(=O)N[C@H]1CSSC[C@@H](C(=O)N[C@@H](CCCNC(=N)N)C(N)=O)NC(=O)[C@H](CCCNC(N)=O)NC(=O)[C@H](CCCNC(=N)N)NC(=O)[C@H](Cc2ccc(O)cc2)NC(=O)[C@@H]2CCCN2C(=O)[C@@H](CCCCNC(=O)CCCNC(=O)[C@H](CCCCNC(=O)CCCCCN2C(=CC=CC=CC3=[N+](CCCCS(=O)(=O)O)c4ccc(S(=O)(=O)[O-])cc4C3(C)C)C(C)(C)c3cc(S(=O)(=O)O)ccc32)NC(=O)CN(CCN(CC(=O)O)CC(=O)O)CCN(CC(=O)O)CC(=O)O)NC(=O)[C@H](CCCNC(=N)N)NC(=O)[C@H](CCCNC(N)=O)NC(=O)[C@H](Cc2ccc(O)cc2)NC1=O` (single isomer, unassigned) [hybrid-Cy5-Ac-TZ14011] as the compound, how does the Kd [1] read?
The Kd was 245 ± 65 nM.

And the “maximum signal intensity, flow cytometry” value ([1]; Cy5, saturation binding, n=6)?
The value was 1100 fluorescence counts.

Which “tumor to muscle ratio (T/M), radiodetection” value ([2]; n=3-5) does the source give for `CC(=O)N[C@@H](CCCNC(=N)N)C(=O)N[C@@H](CCCNC(=N)N)C(=O)N[C@@H](Cc1ccc2ccccc2c1)C(=O)N[C@H]1CSSC[C@@H](C(=O)N[C@@H](CCCNC(=N)N)C(N)=O)NC(=O)[C@H](CCCNC(N)=O)NC(=O)[C@H](CCCNC(=N)N)NC(=O)[C@H](Cc2ccc(O)cc2)NC(=O)[C@@H]2CCCN2C(=O)[C@@H](CCCCNC(=O)CCCNC(=O)[C@H](CCCCNC(=O)CCCCCN2C(=CC=CC=CC3=[N+](CCCCS(=O)(=O)O)c4ccc(S(=O)(=O)[O-])cc4C3(C)C)C(C)(C)c3cc(S(=O)(=O)O)ccc32)NC(=O)CN(CCN(CC(=O)O)CC(=O)O)CCN(CC(=O)O)CC(=O)O)NC(=O)[C@H](CCCNC(=N)N)NC(=O)[C@H](CCCNC(N)=O)NC(=O)[C@H](Cc2ccc(O)cc2)NC1=O` (single isomer, unassigned) [^111In(^165Ho)-hybrid-Cy5-Ac-TZ14011, metal not drawn] here?
Its value is 4.38 ± 1.51.

For `CC(=O)N[C@@H](CCCNC(=N)N)C(=O)N[C@@H](CCCNC(=N)N)C(=O)N[C@@H](Cc1ccc2ccccc2c1)C(=O)N[C@H]1CSSC[C@@H](C(=O)N[C@@H](CCCNC(=N)N)C(N)=O)NC(=O)[C@H](CCCNC(N)=O)NC(=O)[C@H](CCCNC(=N)N)NC(=O)[C@H](Cc2ccc(O)cc2)NC(=O)[C@@H]2CCCN2C(=O)[C@@H](CCCCNC(=O)CCCNC(=O)[C@H](CCCCNC(=O)CCCCCN2C(=CC=CC=CC3=[N+](CCCCS(=O)(=O)O)c4ccc(S(=O)(=O)[O-])cc4C3(C)C)C(C)(C)c3cc(S(=O)(=O)O)ccc32)NC(=O)CN(CCN(CC(=O)O)CC(=O)O)CCN(CC(=O)O)CC(=O)O)NC(=O)[C@H](CCCNC(=N)N)NC(=O)[C@H](CCCNC(N)=O)NC(=O)[C@H](Cc2ccc(O)cc2)NC1=O` (single isomer, unassigned) [^111In-hybrid-Cy5-Ac-TZ14011, metal not drawn], which “uptake on SPECT images” value [3] is on record?
Its value is “high uptake in the liver and kidneys as well as in the tumor”.

What about the “uptake in tumor exceeding uptake in muscle, factor” value [2] of the same compound?
Its value is 6.
